Measured values of several laboratories.
Protocols differ between the studies behind these lines.
Read-out: cell growth or viability

SMILES	cell line	test	setting	endpoint	value
O=C(CCCCCCSc1ccc2ccccc2c1)NO	HBL1	ATP luminescence	0.5 µM, 5 days	viability	113%
NCCC(=O)Nc1cccc(/N=c2\cc(-c3ccc4c(c3)OCO4)oc3ccccc23)c1	MDA-MB-468	CCK-8	1 µM	inhibition	3.6%
O=C(NCCCN1CCCCC1)c1ccc(-c2nc3ccc4[nH]ncc4c3c3c2CCCC3)cc1	MV4-11	resazurin	72 h	GI50	2400 nM
COc1ncccc1Cn1nc(-c2ccc(CO)o2)c2ccccc21	RBE	ATP luminescence	–	IC50	229 nM
C[C@H](Nc1ccc2c(c1)OCCn1cc(N3C(=O)OC[C@H]3C(F)F)nc1-2)C(N)=O	MDA-MB-361	ATP luminescence	5 days	EC50	7.5 nM
COc1cccc(Cn2nc(-c3ccc(CN)o3)c3ccccc32)c1	RBE	ATP luminescence	46 µM, 72 h	inhibition	78%
CN(C)CCNC(=O)c1ccc(-c2nc3ccc4[nH]ncc4c3c3c2CCCC3)cc1	MV4-11	resazurin	72 h	GI50	25 nM
CC(C)(C)[C@H](N)C(=O)Nc1ccccc1/N=c1\cc(-c2ccc3c(c2)OCCO3)oc2cc(F)ccc12	MDA-MB-468	CCK-8	1 µM	inhibition	-0.62%
NC(=O)c1ccc(-c2nc3ccc4[nH]ncc4c3c3c2CCCC3)cc1	MV4-11	resazurin	72 h	GI50	57 nM
O=C(Nc1ccccc1/N=c1\cc(-c2ccc3c(c2)OCO3)oc2ccccc12)N1CCNCC1	MDA-MB-468	CCK-8	1 µM	inhibition	-5.89%
CN1CCN(C(=O)c2ccc(-c3nc4ccc5[nH]ncc5c4c4c3CCCC4)cc2)CC1	MV4-11	resazurin	72 h	GI50	1300 nM
O=C(NO)c1ccc(CC(=O)N(CCO)c2ccccc2)cc1	HBL1	ATP luminescence	0.5 µM, 5 days	viability	117%
OCc1ccc(-c2nn(Cc3ccccc3)c3ccccc23)s1	RBE	ATP luminescence	46 µM, 72 h	inhibition	30%
Cc1n[nH]c2ccc3nc(-c4ccc(C(=O)NCCN(C)C)cc4)c4c(c3c12)CCC(F)(F)C4	MV4-11	resazurin	72 h	GI50	132 nM
NCC(=O)Nc1ccccc1/N=c1\cc(-c2ccc3c(c2)OCO3)oc2ccccc12	MDA-MB-468	CCK-8	1 µM	inhibition	3.86%
CN(C)CCN(C)C(=O)c1ccc(-c2nc3ccc4[nH]ncc4c3c3c2CCCCC3)cn1	MV4-11	resazurin	72 h	GI50	581 nM
OCc1ccc(-c2nn(Cc3ccccn3)c3cccnc23)o1	RBE	ATP luminescence	46 µM, 72 h	inhibition	76%
NCC(=O)Nc1ccccc1/N=c1\cc(-c2ccc3c(c2)OCCO3)oc2ccccc12	MDA-MB-468	CCK-8	1 µM	inhibition	4.61%
O=C(Nc1cccc(Br)c1)c1cccc(S(=O)(=O)N2CCCCCC2)c1	HBL1	ATP luminescence	1 µM, 5 days	viability	101%
CN(C)CCN(C)C(=O)c1ccc(-c2nc3ccc4[nH]ncc4c3c3c2CC(F)(F)CC3)cc1	MV4-11	resazurin	72 h	GI50	748 nM
O=C(OCc1ccccc1)n1nc(-c2ccc(CO)o2)c2ccccc21	RBE	ATP luminescence	46 µM, 72 h	inhibition	55%
O=C(NCCc1ccccn1)c1ccc(-c2nc3ccc4[nH]ncc4c3c3c2CCCC3)cc1	MV4-11	resazurin	72 h	GI50	1000 nM
O=C(Nc1ccccc1/N=c1\cc(-c2ccc3c(c2)OCCO3)oc2cc(F)ccc12)N1CCOCC1	MDA-MB-468	CCK-8	1 µM	inhibition	-2.71%
CCN(Cc1c(F)cccc1OC)c1ccc(CO)c(Cl)c1	RBE	ATP luminescence	46 µM, 72 h	inhibition	65%
NCC(=O)Nc1ccccc1/N=c1\cc(-c2ccc3c(c2)OCCO3)oc2cc(F)ccc12	MDA-MB-468	CCK-8	1 µM	inhibition	11.8%
CCN(Cc1ccc(C)cc1)c1ccc(CO)c(Cl)c1	RBE	ATP luminescence	46 µM, 72 h	inhibition	95%
NCCC(=O)Nc1ccccc1/N=c1\cc(-c2ccc3c(c2)OCCO3)oc2cc(F)ccc12	MDA-MB-468	CCK-8	1 µM	inhibition	31.2%
CCN(Cc1ccc(F)cc1F)c1ccc(CO)c(Cl)c1	RBE	ATP luminescence	46 µM, 72 h	inhibition	82%
